Measured values from ChEMBL document CHEMBL4257576, “4-Iminooxazolidin-2-one as a Bioisostere of the Cyanohydrin Moiety: Inhibitors of Enterovirus 71 3C Protease” (J Med Chem, 2018).
Active and inactive are the calls of the source. The calls are words filed in the database; no cut-off is given here.

Biological target: Genome polyprotein (Enterovirus A71, UniProt A0A1D8D5K2)
Assay: Inhibition of EV71 3C protease expressed in Escherichia coli BL21(DE3) using NMA-IEALFQGPPK(DNP)FR as substrate preincubated for 0.5 hrs followed by substrate addition by fluorescence assay
Conditions: not given
Outline: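 Values reported as Ki (µM), each the mean of three independent experiments with SEM (n=3).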

Sequence of Genome polyprotein (A0A1D8D5K2 whole entry): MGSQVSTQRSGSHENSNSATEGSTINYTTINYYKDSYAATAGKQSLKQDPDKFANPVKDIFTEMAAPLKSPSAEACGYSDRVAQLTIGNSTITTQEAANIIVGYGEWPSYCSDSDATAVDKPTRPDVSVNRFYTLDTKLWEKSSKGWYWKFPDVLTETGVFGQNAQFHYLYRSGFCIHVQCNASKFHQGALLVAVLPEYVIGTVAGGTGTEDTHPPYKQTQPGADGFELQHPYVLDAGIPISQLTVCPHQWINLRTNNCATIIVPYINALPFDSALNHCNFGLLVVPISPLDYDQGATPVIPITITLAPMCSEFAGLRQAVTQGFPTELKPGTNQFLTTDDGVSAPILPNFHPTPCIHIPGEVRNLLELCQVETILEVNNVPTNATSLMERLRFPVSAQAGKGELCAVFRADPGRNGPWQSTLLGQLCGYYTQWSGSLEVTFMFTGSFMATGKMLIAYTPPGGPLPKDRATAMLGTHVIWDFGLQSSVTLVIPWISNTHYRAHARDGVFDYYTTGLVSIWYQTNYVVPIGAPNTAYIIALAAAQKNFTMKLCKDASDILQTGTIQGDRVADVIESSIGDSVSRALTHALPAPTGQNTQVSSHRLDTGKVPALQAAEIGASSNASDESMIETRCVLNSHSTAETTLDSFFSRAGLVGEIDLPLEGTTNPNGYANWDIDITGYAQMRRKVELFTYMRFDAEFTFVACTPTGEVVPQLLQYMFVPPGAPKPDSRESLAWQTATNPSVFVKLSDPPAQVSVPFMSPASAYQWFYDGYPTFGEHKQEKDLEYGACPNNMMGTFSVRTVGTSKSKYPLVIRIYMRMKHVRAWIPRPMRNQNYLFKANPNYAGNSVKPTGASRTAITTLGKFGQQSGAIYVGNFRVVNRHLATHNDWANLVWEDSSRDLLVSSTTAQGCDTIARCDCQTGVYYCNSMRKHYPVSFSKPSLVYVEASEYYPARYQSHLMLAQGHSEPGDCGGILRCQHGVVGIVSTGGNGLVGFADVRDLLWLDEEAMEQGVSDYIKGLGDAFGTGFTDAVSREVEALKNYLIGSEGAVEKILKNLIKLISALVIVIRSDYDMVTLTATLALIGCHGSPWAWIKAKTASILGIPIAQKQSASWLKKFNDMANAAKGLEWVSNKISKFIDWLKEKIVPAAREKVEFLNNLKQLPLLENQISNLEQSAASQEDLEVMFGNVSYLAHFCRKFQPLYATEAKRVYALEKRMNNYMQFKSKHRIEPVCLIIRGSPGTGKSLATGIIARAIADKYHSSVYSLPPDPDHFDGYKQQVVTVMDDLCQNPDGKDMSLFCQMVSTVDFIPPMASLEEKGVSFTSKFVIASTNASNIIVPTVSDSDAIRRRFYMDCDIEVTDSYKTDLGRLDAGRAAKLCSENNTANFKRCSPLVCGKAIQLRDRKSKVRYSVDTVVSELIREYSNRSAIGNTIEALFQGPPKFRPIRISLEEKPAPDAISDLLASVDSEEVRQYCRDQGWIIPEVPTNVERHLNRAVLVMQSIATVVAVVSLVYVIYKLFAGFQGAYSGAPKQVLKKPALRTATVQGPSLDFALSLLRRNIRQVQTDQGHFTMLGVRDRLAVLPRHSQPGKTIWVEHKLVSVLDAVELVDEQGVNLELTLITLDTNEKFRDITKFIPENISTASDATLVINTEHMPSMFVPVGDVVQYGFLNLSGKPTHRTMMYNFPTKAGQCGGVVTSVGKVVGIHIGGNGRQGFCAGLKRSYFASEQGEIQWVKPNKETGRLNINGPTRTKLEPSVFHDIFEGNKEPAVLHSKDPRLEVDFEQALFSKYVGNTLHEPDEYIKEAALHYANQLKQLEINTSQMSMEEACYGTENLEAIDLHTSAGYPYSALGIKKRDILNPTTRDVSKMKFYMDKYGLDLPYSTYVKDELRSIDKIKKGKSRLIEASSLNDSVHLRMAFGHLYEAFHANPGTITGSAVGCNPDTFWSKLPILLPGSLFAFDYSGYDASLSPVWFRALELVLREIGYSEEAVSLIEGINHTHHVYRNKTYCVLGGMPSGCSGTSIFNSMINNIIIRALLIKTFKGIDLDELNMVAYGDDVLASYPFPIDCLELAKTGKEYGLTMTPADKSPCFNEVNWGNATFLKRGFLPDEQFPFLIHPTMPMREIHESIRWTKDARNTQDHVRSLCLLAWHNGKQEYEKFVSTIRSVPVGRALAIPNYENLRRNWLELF

Row | Compound | Ki [nM]
1 | Cc1cc(C(=O)N[C@@H](Cc2ccc(F)cc2)C(=O)N[C@@H](C[C@@H]2CCCNC2=O)[C@H]2OC(=O)N(C)C2=N)no1 | 280
2 | CCN1C(=N)[C@@H]([C@H](C[C@@H]2CCCNC2=O)NC(=O)[C@H](Cc2ccc(F)cc2)NC(=O)c2cc(C)on2)OC1=O | 220
3 | CCCN1C(=N)[C@H]([C@H](C[C@@H]2CCCNC2=O)NC(=O)[C@H](Cc2ccc(F)cc2)NC(=O)c2cc(C)on2)OC1=O | 2600
4 | Cc1cc(C(=O)N[C@@H](Cc2ccc(F)cc2)C(=O)N[C@@H](C[C@@H]2CCCNC2=O)[C@H](C#N)OC(=O)C2CC2)no1 | 560
5 | Cc1cc(C(=O)N[C@@H](Cc2ccc(F)cc2)C(=O)N[C@@H](C[C@@H]2CCCNC2=O)[C@@H](C#N)OC(=O)NC(C)C)no1 | 93
6 | Cc1cc(C(=O)N[C@@H](Cc2ccc(F)cc2)C(=O)N[C@@H](C[C@@H]2CCCNC2=O)[C@H](C#N)OC(=O)NC2CC2)no1 | 1280
7 | CNC(=O)O[C@H](C#N)[C@H](C[C@@H]1CCCNC1=O)NC(=O)[C@H](Cc1ccc(F)cc1)NC(=O)c1cc(C)on1 | 46
8 | CCCCNC(=O)O[C@H](C#N)[C@H](C[C@@H]1CCCNC1=O)NC(=O)[C@H](Cc1ccc(F)cc1)NC(=O)c1cc(C)on1 | 4780
9 | CCNC(=O)O[C@H](C#N)[C@H](C[C@@H]1CCCNC1=O)NC(=O)[C@H](Cc1ccc(F)cc1)NC(=O)c1cc(C)on1 | 190
10 | Cc1cc(C(=O)N[C@@H](Cc2ccc(F)cc2)C(=O)N[C@@H](C[C@@H]2CCCNC2=O)[C@@H]2OC(=O)N(C)C2=N)no1 | 210
11 | CCCNC(=O)O[C@H](C#N)[C@H](C[C@@H]1CCCNC1=O)NC(=O)[C@H](Cc1ccc(F)cc1)NC(=O)c1cc(C)on1 | 183
12 | CCCCNC(=O)O[C@@H](C#N)[C@H](C[C@@H]1CCCNC1=O)NC(=O)[C@H](Cc1ccc(F)cc1)NC(=O)c1cc(C)on1 | 450
13 | CCNC(=O)O[C@@H](C#N)[C@H](C[C@@H]1CCCNC1=O)NC(=O)[C@H](Cc1ccc(F)cc1)NC(=O)c1cc(C)on1 | 51

Tested on: Enterovirus A71
Assay: Antiviral activity against Enterovirus A71 infected in human RD cells receiving pEV71-Luc subgenomic replicon stocks from HEK-293T cells
Type: functional, organism-based
Conditions: Enterovirus A
Outline: (§1)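 Values (EC50, CC50) are the average of three independent experiments, with SEM (n = 3).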

Row | Compound | EC50 [nM]
14 | Cc1cc(C(=O)N[C@@H](Cc2ccc(F)cc2)C(=O)N[C@@H](C[C@@H]2CCCNC2=O)[C@H](C#N)OC(=O)N(C)C)no1 | 70400
15 | Cc1cc(C(=O)N[C@@H](Cc2ccc(F)cc2)C(=O)N[C@@H](C[C@@H]2CCCNC2=O)[C@H]2OC(=O)N(C)C2=N)no1 | 3970
16 | CCN1C(=N)[C@@H]([C@H](C[C@@H]2CCCNC2=O)NC(=O)[C@H](Cc2ccc(F)cc2)NC(=O)c2cc(C)on2)OC1=O | 4370
17 | CCCN1C(=N)[C@H]([C@H](C[C@@H]2CCCNC2=O)NC(=O)[C@H](Cc2ccc(F)cc2)NC(=O)c2cc(C)on2)OC1=O | 12700
18 | Cc1cc(C(=O)N[C@@H](Cc2ccc(F)cc2)C(=O)N[C@@H](C[C@@H]2CCCNC2=O)[C@H](C#N)OC(=O)C2CC2)no1 | 4930
19 | Cc1cc(C(=O)N[C@@H](Cc2ccc(F)cc2)C(=O)N[C@@H](C[C@@H]2CCCNC2=O)[C@@H](C#N)OC(=O)NC(C)C)no1 | 1730
20 | Cc1cc(C(=O)N[C@@H](Cc2ccc(F)cc2)C(=O)N[C@@H](C[C@@H]2CCCNC2=O)[C@H](C#N)OC(=O)NC2CC2)no1 | 5110
21 | CNC(=O)O[C@H](C#N)[C@H](C[C@@H]1CCCNC1=O)NC(=O)[C@H](Cc1ccc(F)cc1)NC(=O)c1cc(C)on1 | 1000
22 | CCCCNC(=O)O[C@H](C#N)[C@H](C[C@@H]1CCCNC1=O)NC(=O)[C@H](Cc1ccc(F)cc1)NC(=O)c1cc(C)on1 | 8460
23 | CCNC(=O)O[C@H](C#N)[C@H](C[C@@H]1CCCNC1=O)NC(=O)[C@H](Cc1ccc(F)cc1)NC(=O)c1cc(C)on1 | 3580
24 | Cc1cc(C(=O)N[C@@H](Cc2ccc(F)cc2)C(=O)N[C@@H](C[C@@H]2CCCNC2=O)[C@@H]2OC(=O)N(C)C2=N)no1 | 1030
25 | Cc1cc(C(=O)N[C@@H](Cc2ccc(F)cc2)C(=O)N[C@@H](C[C@@H]2CCCNC2=O)[C@H](C#N)OC(=O)Nc2ccccc2)no1 | 13200
26 | CCCNC(=O)O[C@H](C#N)[C@H](C[C@@H]1CCCNC1=O)NC(=O)[C@H](Cc1ccc(F)cc1)NC(=O)c1cc(C)on1 | 2210
27 | CCCCNC(=O)O[C@@H](C#N)[C@H](C[C@@H]1CCCNC1=O)NC(=O)[C@H](Cc1ccc(F)cc1)NC(=O)c1cc(C)on1 | 690
28 | CCNC(=O)O[C@@H](C#N)[C@H](C[C@@H]1CCCNC1=O)NC(=O)[C@H](Cc1ccc(F)cc1)NC(=O)c1cc(C)on1 | 750

Tested on: not listed separately
Assay: Cytotoxicity in human RD cells assessed as reduction in cell viability incubated for 24 hrs by WST1 assay
Type: cell-based
Conditions: not given
Outline: as §1

Row | Compound | CC50 at 24 h [nM]
29 | Cc1cc(C(=O)N[C@@H](Cc2ccc(F)cc2)C(=O)N[C@@H](C[C@@H]2CCCNC2=O)[C@H](C#N)OC(=O)N(C)C)no1 | > 100000
30 | Cc1cc(C(=O)N[C@@H](Cc2ccc(F)cc2)C(=O)N[C@@H](C[C@@H]2CCCNC2=O)[C@H]2OC(=O)N(C)C2=N)no1 | > 100000
31 | CCN1C(=N)[C@@H]([C@H](C[C@@H]2CCCNC2=O)NC(=O)[C@H](Cc2ccc(F)cc2)NC(=O)c2cc(C)on2)OC1=O | > 100000
32 | CCCN1C(=N)[C@H]([C@H](C[C@@H]2CCCNC2=O)NC(=O)[C@H](Cc2ccc(F)cc2)NC(=O)c2cc(C)on2)OC1=O | > 100000
33 | Cc1cc(C(=O)N[C@@H](Cc2ccc(F)cc2)C(=O)N[C@@H](C[C@@H]2CCCNC2=O)[C@H](C#N)OC(=O)C2CC2)no1 | > 100000
34 | Cc1cc(C(=O)N[C@@H](Cc2ccc(F)cc2)C(=O)N[C@@H](C[C@@H]2CCCNC2=O)[C@@H](C#N)OC(=O)NC(C)C)no1 | > 100000
35 | Cc1cc(C(=O)N[C@@H](Cc2ccc(F)cc2)C(=O)N[C@@H](C[C@@H]2CCCNC2=O)[C@H](C#N)OC(=O)NC2CC2)no1 | > 100000
36 | CNC(=O)O[C@H](C#N)[C@H](C[C@@H]1CCCNC1=O)NC(=O)[C@H](Cc1ccc(F)cc1)NC(=O)c1cc(C)on1 | > 100000
37 | CCCCNC(=O)O[C@H](C#N)[C@H](C[C@@H]1CCCNC1=O)NC(=O)[C@H](Cc1ccc(F)cc1)NC(=O)c1cc(C)on1 | > 100000
38 | CCNC(=O)O[C@H](C#N)[C@H](C[C@@H]1CCCNC1=O)NC(=O)[C@H](Cc1ccc(F)cc1)NC(=O)c1cc(C)on1 | > 100000
39 | Cc1cc(C(=O)N[C@@H](Cc2ccc(F)cc2)C(=O)N[C@@H](C[C@@H]2CCCNC2=O)[C@@H]2OC(=O)N(C)C2=N)no1 | > 100000
40 | Cc1cc(C(=O)N[C@@H](Cc2ccc(F)cc2)C(=O)N[C@@H](C[C@@H]2CCCNC2=O)[C@H](C#N)OC(=O)Nc2ccccc2)no1 | > 100000
41 | CCCNC(=O)O[C@H](C#N)[C@H](C[C@@H]1CCCNC1=O)NC(=O)[C@H](Cc1ccc(F)cc1)NC(=O)c1cc(C)on1 | > 100000
42 | CCCCNC(=O)O[C@@H](C#N)[C@H](C[C@@H]1CCCNC1=O)NC(=O)[C@H](Cc1ccc(F)cc1)NC(=O)c1cc(C)on1 | > 100000
43 | CCNC(=O)O[C@@H](C#N)[C@H](C[C@@H]1CCCNC1=O)NC(=O)[C@H](Cc1ccc(F)cc1)NC(=O)c1cc(C)on1 | > 100000

Biological target: Genome polyprotein (Enterovirus A71) (UniProt A0A1D8D5K2)
Assay: Covalent binding affinity to EV71 3C protease expressed in Escherichia coli BL21(DE3) at 2 mg/ml incubated for 2 to 3 hrs and measured after trypsin digestion by LC-MS/MS analysis
Conditions: not given

Sequence of Genome polyprotein (Enterovirus A71) (A0A1D8D5K2 as listed by the source): as the sequence (A0A1D8D5K2 whole entry) above

Row | Compound | Activity
44 | CCOC(=O)/C=C/[C@H](C[C@@H]1CCNC1=O)NC(=O)[C@@H](CC(=O)[C@@H](NC(=O)c1cc(C)on1)C(C)C)Cc1ccc(F)cc1 | Active
